Assay results gathered from unrelated publications.
Protocols differ between the studies behind these lines.
Target: RAC-gamma serine/threonine-protein kinase (AKT3, Homo sapiens, UniProt Q9Y243)

`Cc1cc(NC(=O)c2cccc3cc(-c4cccc5[nH]nc(N)c45)ccc23)ccc1F` has an activity vs control of 90% (enzyme activity; inhibitor; 0.1 µM).
The remaining binding of `Cn1nc(C(F)(F)F)cc1-c1cnc(N2CCc3cc(S(=O)(=O)Nc4c(F)cc(Cl)cc4F)cc(N4CCCC4=O)c32)nc1` is reported as 84% (cell-free assay; competition with immobilised ligand; 1 µM).
`O=C(Nc1cnn(-c2csc(C(=O)NC3COC3)c2)c1)Nc1ccccc1Cl` gave a remaining activity of 87.3% (enzyme activity; inhibitor; 5 µM).
`Cc1ccc(NC(=O)c2ccc(CN3CCN(C)CC3)cc2)cc1Nc1nc(-c2cccnc2)cs1` gave a remaining signal of 102% (cell-free assay; 0.5 µM).
`Cc1cnc(NC2CCOCC2)nc1-n1cnc(C(=O)NC(CN)c2cc(F)cc(Cl)c2)c1` (centres unmarked) has a remaining activity of 78% (enzyme activity; inhibitor; radiometric; 1 µM).
The inhibition of `CCCS(=O)(=O)Nc1ccc(F)c(C(=O)c2c[nH]c3ncc(-c4ccc(Cl)cc4)cc23)c1F` is reported as < 10% (enzyme activity; inhibitor; 1 µM).
For `COc1cc2ncnc(Nc3ccc(Oc4ccccc4)c(C)c3C)c2cc1OC`, the inhibition was 1% (enzyme activity; inhibitor; 1 µM).
For `N#CC1c2c([nH]c3c(Cl)c(Cl)ccc23)C(=O)NC12CCCCC2` (racemic), the ΔTm was -0.7 °C (thermal stability; DSF; 10 µM).
`Cn1nc(C(=O)NCc2ccc(C(=O)O)cc2)cc1-c1ccc2[nH]ccc2c1` gave a remaining binding of 88% (cell-free assay; competition with immobilised ligand; 0.1 µM).
`CCCOc1ccc(OC)c(F)c1C(=O)c1ccc(C(=O)N[C@@H]2CNC[C@H]2NC(=O)c2ccc3[nH]ncc3c2)cc1` has a remaining activity of 39% (enzyme activity; inhibitor; 0.75 µM).
With `CNC(=O)c1cc(Oc2ccc(NC(=O)Nc3ccc(Cl)c(C(F)(F)F)c3)cc2)ccn1` the inhibition was -4% (enzyme activity; inhibitor; 0.3 µM).
The remaining binding of `CS(=O)(=O)N1CCCC(NC(=O)[C@H](CCC2CCCCC2)NC(=O)c2ccc(CNC(=O)c3cnc4ccccn34)cc2)C1` (some centres unmarked) is reported as 100% (cell-free assay; competition with immobilised ligand; 0.1 µM).
With `N#CCCc1ccc2c(c1)-c1[nH]c3ccc([N+](=O)[O-])cc3c1CC(=O)N2` the remaining signal was 95.5% (cell-free assay; 0.5 µM).
`FC(F)(F)c1ccc2c(c1)nc(-c1cccnc1)n2C1CC1` has a remaining binding of 100% (cell-free assay; competition with immobilised ligand; 1 µM).
The ΔTm of `Cn1c2c(Cl)c(Cl)ccc2c2cc(N)[nH]c(=O)c21` is reported as 0.3 °C (thermal stability; DSF; 10 µM).
With `CN(C)CC#Cc1ccc(OCCCc2sc(N3CCc4cccc(C(=O)Nc5nc6ccccc6s5)c4C3)nc2C(=O)O)c(F)c1` the remaining binding was 100% (cell-free assay; competition with immobilised ligand; 1 µM).
`CCC1(CC)NC(=O)c2c(c3ccc(Cl)c(Cl)c3n2C)C1C#N` (centres unmarked) gave a ΔTm of 0.1 °C (thermal stability; DSF; 10 µM).
